Sampled rows, rich in hits. Any-hit rate of the full collection: about 3.1%.
KCNK9 block – human KCNK9 channel inhibition. HEK293 KCNK9, FluxOR thallium flux fluorescence; hits give low values. actives 1.2% (n = 310,000). B-score at 10 µM. AID 488922. Q9NPC2;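 active means ratio B-score over 3 SD below the library mean, with starting fluorescence within 5 SD of its mean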;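 further: negative B-score means less thallium flux so channel inhibition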
hERG protect – hERG (human) protection from proarrhythmic block | Q12809 | CHO-hERG, FluxOR thallium flux, dofetilide IC70 present | activation (rescue from dofetilide block), less the hit threshold, % at 10 µM | actives 0.51% (n = 310,000);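 active means activation above the mean of controls blocked by dofetilide plus 5 SD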;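 further: thallium influx through hERG after potassium depolarization seen as dye fluorescence rise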
KCNQ1 pot – potentiators or activators of human KCNQ1 potassium channel. B-score at 10 µM. actives 0.35% (n = 310,000). AID 2648. CHO-K1 KCNQ1, thallium flux FluxOR fluorescence; hits give high values;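 active means fluorescence ratio B-score, a plate-corrected score, at least three library SD, with initial intensity B-score within 5 SD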
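Medium – assay buffer, equal DMSO in all wells · Material – CHO-K1 cell line with stable KCNQ1 potassium channel expression · Signal – kinetic FluxOR thallium fluorescence, 10-s 1-Hz baseline, 110-s post-stimulus read · Compound – single concentration per compound, DMSO matched to controls · Schedule – 37 °C overnight plating, 90-min dark dye load, 20-min compound pretreatment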
KCNK3 inh – human KCNK3 channel inhibition, primary screen; actives 0.84% (n = 340,000); CHO-KCNK3 thallium flux, FluxOR fluorescence; hits give low values; B-score at 10 µM;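 active means B-score under library mean minus 4 SD, starting fluorescence ratio at most library mean plus 5 SD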;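 further: more negative B-score means stronger inhibition of thallium flux through KCNK3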
KCNQ1 block – human KCNQ1 channel inhibition | P51787 | CHO-K1 KCNQ1, FluxOR thallium flux fluorescence; hits give high values | B-score at 10 µM | actives 1.3% (n = 310,000) | AID 2642;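 active means compounds whose thallium flux B-score, printed positive for inhibition, exceeds three library SD while starting fluorescence stays within three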;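 further: channel opened by potassium depolarization with thallium stimulus after 20 min compound exposure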
KCNQ1 block val – human KCNQ1 channel inhibition, validation assay | inhibition, % at 10 µM | shares compounds with KCNQ1 block | KCNQ1 cell line, FluxOR thallium flux fluorescence | AID 588353 | actives 93% (n = 1,600);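 active means primary screen active, with duplicate mean exceeding buffer control mean plus 3 SD of buffer wells, cut at about 28% in these data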;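 further: 0% = buffer control ratio and 100% = XE991 inhibitor control ratio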
CHO Tl flux – counter-screen for KCNQ1 inhibitors: effect in parental CHO cells; shares compounds with KCNQ1 block; parental CHO-K1, FluxOR thallium flux fluorescence ratio; hits give low values; zero means no signal rise above baseline; fluorescence ratio (Tl flux) at 10 µM; actives 21% (n = 1,600);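 active means mean of duplicate thallium-flux fluorescence ratios in parental host cells more than 5 SD below the buffer control mean, cut at about 0.38 in these data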;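 further: ratio is peak minus minimum fluorescence divided by baseline fluorescence; actives read low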
KCNQ1 ephys val – human KCNQ1 inhibition validated by electrophysiology. shares compounds with KCNQ1 block. KCNQ1-CHO cells, automated patch clamp current. calls only at 10 µM. actives 20% (n = 490). AID 624120;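 active means KCNQ1 current drop exceeding 3 SD of negative control wells, seen in both duplicate runs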;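 further: steady state current during a 2 s step from -80 to +40 mV; negative values mean current inhibition and positive values mean potentiation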
KCNQ2 inh – rat KCNQ2 inhibition in KCNQ1 inhibitor specificity screen; actives 71% (n = 1,600); KCNQ2 cells, FluxOR thallium flux fluorescence; shares compounds with KCNQ1 block; AID 651746; inhibition, % at 10 µM;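 active means mean percent inhibition of the KCNQ2 thallium signal more than 5 SD above the buffer-only control wells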;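 further: KCNQ2 expressed in CHO cells; 0% = buffer control wells and 100% = XE-991 inhibitor control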
KCNQ1 KCNE1 spec – selectivity of KCNQ1 inhibitors: inhibition of human KCNQ1/KCNE1 channel | KCNQ1/KCNE1 cells, FluxOR thallium flux fluorescence | shares compounds with KCNQ1 block | inhibition, % at 10 µM | actives 77% (n = 1,600) | AID 652147;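 active means mean percent inhibition of duplicate wells above the buffer-only control mean plus 3 SD of those controls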;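 further: 0% = buffer only wells and 100% = XE-991 inhibitor control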
Target sequence (P51787 whole entry, looked up): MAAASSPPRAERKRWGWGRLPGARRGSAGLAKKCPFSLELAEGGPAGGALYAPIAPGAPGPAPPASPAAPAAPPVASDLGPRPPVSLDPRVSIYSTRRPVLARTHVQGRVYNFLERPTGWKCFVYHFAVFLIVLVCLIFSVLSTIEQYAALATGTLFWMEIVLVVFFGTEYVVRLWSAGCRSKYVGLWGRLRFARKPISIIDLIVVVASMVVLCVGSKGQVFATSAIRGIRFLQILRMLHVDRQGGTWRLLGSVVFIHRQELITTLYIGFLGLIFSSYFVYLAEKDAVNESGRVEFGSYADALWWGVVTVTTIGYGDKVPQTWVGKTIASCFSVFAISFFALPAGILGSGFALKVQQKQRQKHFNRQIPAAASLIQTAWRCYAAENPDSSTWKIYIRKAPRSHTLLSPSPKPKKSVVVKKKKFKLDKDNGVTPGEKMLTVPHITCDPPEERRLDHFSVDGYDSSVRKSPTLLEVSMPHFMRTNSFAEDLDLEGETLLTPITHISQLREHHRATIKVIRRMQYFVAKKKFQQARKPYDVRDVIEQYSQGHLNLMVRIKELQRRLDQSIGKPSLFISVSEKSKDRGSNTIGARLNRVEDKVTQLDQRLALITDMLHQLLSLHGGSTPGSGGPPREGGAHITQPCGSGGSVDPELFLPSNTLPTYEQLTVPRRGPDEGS
The depositor's hits bear a star; i = inactive; nt = no result given; + = active, no number.

SMILES	KCNK9 block	hERG protect	KCNQ1 pot	KCNK3 inh	KCNQ1 block	KCNQ1 block val	CHO Tl flux	KCNQ2 inh	KCNQ1 KCNE1 spec	others
COc1ccc(S(=O)(=O)n2nc(-n3c(C)ccc3C)c3c(F)cccc32)cc1OC	i	-9.0	i	i	9*	124.5*	0.403	106.7%*	138.0%*	KCNQ1 ephys val=i
Cc1ccc(N2C(=O)CC(Sc3nccc(C)n3)C2=O)cc1 (configuration not stated)	i	-4.7	i	i	i	nt	nt	nt	nt
O=C(NC(=S)Nc1cc(Cl)ccc1N1CCOCC1)c1ccc(-c2cccc(Cl)c2)o1	i	-8.1	i	i	i	nt	nt	nt	nt
CC(=O)Nc1ccc(NC(=O)C(C)n2nc(C)c([N+](=O)[O-])c2C)cc1 (configuration not stated)	i	-3.8	i	i	i	nt	nt	nt	nt
COC(=O)c1ccccc1NC(=S)NC(=O)COc1ccccc1Cl	i	-12.2	i	i	i	nt	nt	nt	nt
COc1ccc2oc(C(=O)N3CCN(C(c4ccccc4)c4ccccc4)CC3)c(C)c2c1	i	-12.1	i	i	9*	93.0*	0.439	100.7%*	113.5%*	KCNQ1 ephys val=+
Cc1cc2nc3c(=O)[nH]c(=S)[nH]c3nc2cc1NC(=O)C(F)(F)F	-7.24*	-19.8	i	i	11*	65.5*	0.326*	i	151.0%*
CCOC(=O)C1=C(C)N(c2ccccc2)C(=O)/C1=C\c1ccco1	i	-10.2	i	i	i	nt	nt	nt	nt
Cc1nn(CC(=O)NCCCN2CCC(N3CCCCC3)CC2)c(=O)c2cc(-c3ccccc3)nn12	i	-8.8	i	i	i	nt	nt	nt	nt
CCSc1nnc(NC(=O)NC(CC)(C(F)(F)F)C(F)(F)F)s1	i	-12.9	i	i	7*	57.0*	0.501	i	91.0%*
COc1ccc(CC(=O)Oc2ccc(C(C)(C)C)cc2)cc1S(=O)(=O)N1CCOCC1	i	-17.1	i	i	i	nt	nt	nt	nt
CCOC(=O)C1=CN(CC)S(=O)(=O)NC1CC (configuration not stated)	nt	nt	nt	i	nt	nt	nt	nt	nt
CCOc1ccc2oc(C(=O)N3CCN(c4ccccc4OCC)CC3)c(C)c2c1	i	-20.7	i	i	6*	125.0*	0.42	131.0%*	+	KCNQ1 ephys val=i
CN(c1ccccc1)S(=O)(=O)c1ccc(NC(=O)c2ccc(F)cc2)cc1	i	-3.5	i	i	7*	90.5*	0.447	117.0%*	131.0%*	KCNQ1 ephys val=i
O=C(CSc1nc2ccc([N+](=O)[O-])cc2[nH]1)NC1CCCCC1	i	-14.1	i	i	i	nt	nt	nt	nt
Cc1ccc2cc(CN(CCN(C)C)C(=S)Nc3ccccc3)c(=O)[nH]c2c1C	i	11.7*	i	i	7*	55.5*	0.508	i	86.0%*
O=C(c1cc(-c2cccs2)on1)N1CCN(C(c2ccccc2)c2ccccc2)CC1	i	-20.2	i	i	6*	99.0*	0.41	103.3%*	125.5%*
CCCCCCc1nc(C(N)=O)c2[nH]c(=O)n(-c3ccccc3F)c2n1	i	-8.0	i	i	i	nt	nt	nt	nt
Cc1c(C(=O)Nc2nnc(C(F)(F)F)s2)oc2ccccc12	i	-11.1	i	i	7*	69.0*	0.539	i	i
CCN(CC(=O)Nc1c(F)cccc1F)C(=O)c1cccc(S(=O)(=O)NCc2ccccc2)c1	i	-9.9	i	i	i	nt	nt	nt	nt
Cc1ccc(/C=C/C(=O)N2CCc3ccccc3C2)cc1	i	-8.2	i	i	i	nt	nt	nt	nt
COc1ccccc1NC(=O)CN1CCC(n2c(C)nc3cc(F)ccc32)CC1	i	-12.6	i	i	8*	116.5*	0.441	96.7%*	98.0%*	KCNQ1 ephys val=i
O=C(/C=C/c1cn(-c2ccccc2)nc1-c1cccnc1)N1CCCCC1	i	-6.6	i	i	i	nt	nt	nt	nt
Cc1noc(C)c1CSCC(=O)Nc1cc(C(F)(F)F)ccc1N1CCCCC1	i	-10.3	i	i	i	nt	nt	nt	nt
CC(=NNC(=O)c1ccncc1)c1ccc2ccccc2c1O	nt	nt	nt	i	nt	nt	nt	nt	nt
SMILES	KCNK9 block	hERG protect	KCNQ1 pot	KCNK3 inh	KCNQ1 block	KCNQ1 block val	CHO Tl flux	KCNQ2 inh	KCNQ1 KCNE1 spec	others
CC/C(=C\c1ccc(N(C)C)cc1)c1ccncc1	nt	nt	nt	i	nt	nt	nt	nt	nt
COc1ccc(-c2cc(C(=O)N3CCN(c4ccccc4F)CC3)c3ccccc3n2)c(OC)c1	i	-19.1	i	i	7*	110.5*	0.394	i	176.0%*	KCNQ1 ephys val=i
O=C(NC(c1cccnc1)C(F)(F)F)c1cc(COc2ccc3c(c2)CCCC3)on1 (configuration not stated)	i	-15.8	i	i	16*	138.5*	0.361*	118.3%*	+
O=C(CN1C2=NCCN2c2ccccc21)C12CC3CC(CC(C3)C1)C2	i	-8.9	i	i	11*	70.5*	0.432	73.7%*	39.5%*
Cc1cccc(/C(N)=N/OC(=O)Cc2ccccc2)c1	i	-8.1	i	i	i	nt	nt	nt	nt
Cn1nc(C(F)(F)F)c(/C=N/OC(=O)c2ccccc2)c1SCc1ccc(Cl)cc1	i	-15.7	i	i	i	nt	nt	nt	nt
c1ccc(-c2cn3nc(-c4ccccc4)c(-c4ccccc4)nc3n2)cc1	i	-20.8	i	i	6*	+	0.169*	i	i
CCn1c(Cc2ccccc2)nnc1SCC(=O)N1CCCC1=O	i	-10.9	i	i	i	nt	nt	nt	nt
Clc1cccc(CSc2nnc(-c3ccccn3)n2Cc2ccco2)c1	i	-19.0	i	i	i	nt	nt	nt	nt
COc1cccc(-c2ocnc2C(=O)Nc2ccc(N3CCOCC3)cc2N2CCOCC2)c1	i	-7.0	i	i	i	nt	nt	nt	nt
COc1cccc(C(=O)Nc2nc(-c3ccncc3)cs2)c1	i	-8.0	i	i	i	nt	nt	nt	nt
CN1/C(=C\C=C2/SC(=S)N(CC(=O)O)C2=O)C(C)(C)c2ccccc21	i	-43.7	i	i	24*	+	0.0445*	i	i
CCOC(=O)C1(CCOc2ccccc2)CCN(Cc2nccn2CC)CC1	i	-4.5	i	i	i	nt	nt	nt	nt
CCOC(=O)c1c(NC(=O)C(C)OC(=O)C2=COCCO2)sc2c1CCCC2 (configuration not stated)	nt	nt	nt	i	nt	nt	nt	nt	nt
CCOC(=O)C1=C(CC)Nc2ccccc2N=C1NC(=O)Nc1ccc(Cl)c(Cl)c1	-6.89*	-4.3	i	i	11*	115.5*	0.517	i	i	KCNQ1 ephys val=i
Cc1ccc(OCC(O)Cn2c(=N)n(Cc3ccccc3)c3ccccc32)cc1 (configuration not stated)	i	-27.8	i	i	8*	77.5*	0.412	93.3%*	36.0%*
COc1cccc(C2C(=O)N(C3CCCCC3)CC(=O)N2Cc2ccc(F)cc2)c1 (configuration not stated)	i	-19.1	i	i	6*	54.0*	0.453	92.7%*	41.5%*
CC1Sc2ccc(S(=O)(=O)N3CCC(C(=O)Nc4cccc(Cl)c4)CC3)cc2NC1=O (configuration not stated)	i	-9.8	i	i	11*	149.5*	0.388	129.3%*	159.5%*
